Laboratory results taken from ChEMBL document CHEMBL1122127, “New anticancer agents: synthesis of 1,2-dihydropyrido[3,4-b]pyrazines (1-deaza-7,8-dihydropteridines)” (1982).
Blank lines part the entries; values can stand above or below the compound they belong to.

Tests used:
L1210 [1] = test: Inhibitory concentration against proliferation of cultured lymphoid leukemia L1210 cells during 48 hrs.; type: functional; conditions: Mus musculus, L1210, 48 h; read-out: ID50 (the source's name)
L1210 [2] = test: Fraction of cell population of cultured lymphoid leukemia L1210 cells in mitosis at a dose of 0.3 uM after 12 hr; type: functional, Mus musculus
Mus musculus [3] = test: Increase in life span at the highest nontoxic dose against P-388 tumor cell […] at 25 mg/kg; type: functional; conditions: P388
In short: (§1)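 Mice bearing lymphocytic leukemia P-388 (parental or drug-resistant sublines). The reported value is the increase in life span at the highest nontoxic dose tested.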

L1210 [4] = test: Fraction of cell population of cultured lymphoid leukemia L1210 cells in mitosis at a dose of 0.01 uM after 12 hr; type: functional, Mus musculus
Mus musculus [5] = test: Increase in life span at the highest nontoxic dose against P-388 tumor cell […] at 67 mg/kg; type: functional; conditions: P388; in short: as §1
L1210 [6] = test: Fraction of cell population of cultured lymphoid leukemia L1210 cells in mitosis at a dose of 0.03 uM after 12 hr; type: functional, Mus musculus
Mus musculus [7] = test: Increase in life span at the highest nontoxic dose against P-388 tumor cell […] was determined at 100 mg/kg; type: functional; conditions: P388; in short: as §1
L1210 [8] = test: Fraction of cell population of cultured lymphoid leukemia L1210 cells in mitosis at a dose of 0.3 uM after 24 hr; type: functional, Mus musculus
Mus musculus [9] = test: Increase in life span at the highest nontoxic dose against P-388 tumor cell […] at 90 mg/kg; type: functional; conditions: P388; in short: as §1
Mus musculus [10] = test: Increase in life span at the highest nontoxic dose against P-388 tumor cell after 1,5,9 day at 30 mg/kg; type: functional; conditions: P388; in short: as §1
Mus musculus [11] = test: Increase in life span at the highest nontoxic dose against Vincristine-resistant line of P-388 tumor cell […] at 12 mg/kg; type: functional; conditions: P388; in short: as §1
Mus musculus [12] = test: Increase in life span at the highest nontoxic dose against P-388 tumor cell […] at 100 mg/kg; type: functional; conditions: P388; in short: as §1
Mus musculus [13] = test: Increase in life span at the highest nontoxic dose against P-388 tumor cell […] at 50 mg/kg; type: functional; conditions: P388; in short: as §1
Mus musculus [14] = test: Increase in life span at the highest nontoxic dose against P-388 tumor cell […] was determined at 25 mg/kg; type: functional; conditions: P388; in short: as §1
Mus musculus [15] = test: Increase in life span at the highest nontoxic dose against methotrexate resistant cell line of P-388 tumor cell […] at 25 mg/kg; type: functional; conditions: P388; in short: as §1
Mus musculus [16] = test: Increase in life span at the highest nontoxic dose against P-388 tumor cell after 1-9 days at 25 mg/kg; type: functional; conditions: P388; in short: as §1
L1210 [17] = test: Fraction of cell population of cultured lymphoid leukemia L1210 cells in mitosis at a dose of 0.1 uM after 12 hr; type: functional, Mus musculus
Mus musculus [18] = test: Increase in life span at the highest nontoxic dose against P-388 tumor cell after 1-5 days at 12 mg/kg; type: functional; conditions: P388; in short: as §1
Mus musculus [19] = test: Increase in life span at the highest nontoxic dose against P-388 tumor cell after 1,5,9 day at 6.25 mg/kg; conditions: P388
Mus musculus [20] = test: Increase in life span at the highest nontoxic dose against P-388 tumor cell after 1,5,9 day at 12.5 mg/kg; type: functional; conditions: P388; in short: as §1
Mus musculus [21] = test: Increase in life span at the highest nontoxic dose against P-388 tumor cell […] at 200 mg/kg; type: functional; conditions: P388; in short: as §1

IC50 (L1210 [1]): 78 nM
SMILES: CCOC(=O)Nc1cc2c(c(N)n1)N=C(c1cc(OC)c(OC)c(OC)c1)CN2

SMILES: CCOC(=O)Nc1cc2c(c(N)n1)N=C(c1ccc(-c3ccccc3)cc1)CN2
Mitotic index (L1210 [2]): 0.42
ILS at 25 mg/kg (Mus musculus [3]): 36%
Mitotic index (L1210 [4]): 0.65
IC50 (L1210 [1]): 6.1 nM

SMILES: CCOC(=O)Nc1cc2c(c(N)n1)N=C(CN(C)c1ccccc1)CN2
ILS at 67 mg/kg (Mus musculus [5]): 90%
Mitotic index (L1210 [6]): 0.77
ILS at 100 mg/kg (Mus musculus [7]): 114%
Mitotic index (L1210 [8]): 0.8
IC50 (L1210 [1]): 8.4 nM

IC50 (L1210 [1]): 1.22 nM
SMILES: CCOC(=O)Nc1cc2c(c(N)n1)N=C(c1cccc(OC)c1)CN2

IC50 (L1210 [1]): 6.8 nM
SMILES: CCOC(=O)Nc1cc2c(c(N)n1)N=C(c1ccc(F)cc1)CN2

IC50 (L1210 [1]): 23 nM
SMILES: CCOC(=O)Nc1cc2c(c(N)n1)N=C(c1ccc(N)cc1)CN2

SMILES: CCOC(=O)Nc1cc2c(c(N)n1)N=C(c1ccc(C(F)(F)F)cc1)CN2
ILS at 90 mg/kg (Mus musculus [9]): 0%
IC50 (L1210 [1]): 150 nM
ILS at 30 mg/kg (Mus musculus [10]): 0%

IC50 (L1210 [1]): 42 nM
SMILES: CCOC(=O)Nc1cc2c(c(N)n1)N=C(c1ccc(C)cc1C)CN2

SMILES: CCOC(=O)Nc1cc2c(c(N)n1)N=C(c1ccccc1)CN2
IC50 (L1210 [1]): 4.7 nM
ILS at 12 mg/kg (Mus musculus [11]): 50%

SMILES: CCOC(=O)Nc1cc2c(c(N)n1)N=C(CN(C)c1ccc(Cl)cc1)CN2
ILS at 100 mg/kg (Mus musculus [12]): 65%
Mitotic index (L1210 [6]): 0.71
IC50 (L1210 [1]): 14.5 nM

SMILES: CCOC(=O)Nc1cc2c(c(N)n1)N=C(CN(C)c1ccc(OC)cc1)CN2
ILS at 50 mg/kg (Mus musculus [13]): 80%
Mitotic index (L1210 [6]): 0.64
Mitotic index (L1210 [2]): 0.49
ILS at 25 mg/kg (Mus musculus [14]): 133%
IC50 (L1210 [1]): 7.9 nM
ILS at 25 mg/kg (Mus musculus [15]): 150%

IC50 (L1210 [1]): 18 nM
SMILES: CCOC(=O)Nc1cc2c(c(N)n1)N=C(c1ccc(Cl)c(Cl)c1)CN2

SMILES: CCOC(=O)Nc1cc2c(c(N)n1)N=C(CN(C)c1ccc(C(=O)OC)cc1)CN2
ILS at 25 mg/kg (Mus musculus [16]): 30%
Mitotic index (L1210 [2]): 0.61
IC50 (L1210 [1]): 58 nM
Mitotic index (L1210 [17]): 0.44

SMILES: CCOC(=O)Nc1cc2c(c(N)n1)N=C(c1ccc(C)cc1)CN2
IC50 (L1210 [1]): 24 nM
ILS at 12 mg/kg (Mus musculus [18]): 30%

SMILES: CCOC(=O)Nc1cc2c(c(N)n1)N=C(c1ccc(Cl)cc1)CN2
Mitotic index (L1210 [8]): 0.26
IC50 (L1210 [1]): 52 nM
ILS at 6.25 mg/kg (Mus musculus [19]): 38%
ILS at 12.5 mg/kg (Mus musculus [20]): 37%
ILS at 200 mg/kg (Mus musculus [21]): 38%

IC50 (L1210 [1]): 138 nM
SMILES: CCOC(=O)Nc1cc2c(c(N)n1)N=C(c1ccc(C)c(C)c1)CN2

IC50 (L1210 [1]): 44 nM
SMILES: CCOC(=O)Nc1cc2c(c(N)n1)N=C(c1ccc(Cl)cc1Cl)CN2

SMILES: CCOC(=O)Nc1cc2c(c(N)n1)N=C(c1ccc(OC)cc1)CN2
ILS at 25 mg/kg (Mus musculus [3]): 50%
IC50 (L1210 [1]): 4.1 nM

IC50 (L1210 [1]): 27 nM
SMILES: COC(=O)Nc1nc2cc(C(=O)c3cccs3)ccc2[nH]1 [NOCODAZOLE]

IC50 (L1210 [1]): < 1 nM
SMILES: CC[C@]1(O)C[C@H]2CN(CCc3c([nH]c4ccccc34)[C@@](C(=O)OC)(c3cc4c(cc3OC)N(C=O)[C@H]3[C@@](O)(C(=O)OC)[C@H](OC(C)=O)[C@]5(CC)C=CCN6CC[C@]43[C@@H]65)C2)C1 [VINCRISTINE]
